Here are results for 23 compounds from ChEMBL document CHEMBL3232983, “Discovery of 2-iminobenzimidazoles as potent hepatitis C virus inhibitors with a novel mechanism of action” (Eur J Med Chem, 2014).

The source made the active and inactive calls. No cut-off for these calls is given here. Bounds are passed on as bounds.

Data set [1] concerns Hepatitis C virus. Kind of data set: Antiviral activity against cell culture derived Hepatitis C virus expressing NS5A-GFP fusion protein infected in human HuH7 cells assessed as infection rate preincubated for 2 hrs followed by viral inoculation measured after 72 hrs by HTS assay. The format is functional, organism-based, Hepacivirus hominis. Particulars: Huh-7. The essentials:
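Naïve Huh-7 cells were exposed to serially diluted compound and inoculated with cell-culture-adapted HCVcc 2 h later. Infection rate was read at 72 h post-infection. EC50 came from 10-point dose-response curves run in duplicate with quadruplicate measurements, fitted by non-linear regression.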

A short description of data set [2]: Cytotoxicity against human HuH7 cells after 72 hrs by Hoechst 33342 staining-based confocal microscopic analysis. The data set is classed as cell-based, Huh-7. The essentials: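 Naïve Huh-7 cells in the HCVcc format were compound-treated for 2 h, then infected. Cytotoxicity was determined at 72 h post-infection. CC50 came from 10-point dose-response curves in duplicate with quadruplicate measurements, fitted by non-linear regression.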

Data set [3] is described as follows: Half life in human liver microsomes at 2 uM. The data set is classed as ADME. The essentials: (§1)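 Compound at 2 µM final (0.02% DMSO) was incubated with 0.5 mg/mL liver microsomes in potassium phosphate buffer. Human microsomes were a mixed-gender pool of 200 donors; rat microsomes were from males. Half-life is reported in minutes.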
Background: Liver microsomes are a subcellular fraction often used to study metabolism.

Data set [4] is described as follows: Selectivity index, ratio of CC50 for human HuH7 cells to EC50 for cell culture derived Hepatitis C virus. The data set is classed as toxicity, cell-based, Huh-7. As to conditions: read-out: Ratio CC50/EC50. In outline: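 SI is CC50/EC50. Both values come from the same HCVcc assay in naïve Huh-7 cells: compound added 2 h before HCVcc inoculation, infection and cytotoxicity read at 72 h. Each was derived from 10-point dose-response curves in duplicate with quadruplicate measurements.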

The nature of data set [5]: Half life in rat liver microsomes at 2 uM. The data set is classed as ADME. In outline: as §1
Data set [6] has as its system Hepatitis C virus. The data set is described as follows: Antiviral activity against Hepatitis C virus infected in human HuH7.5 cells assessed as inhibition of viral RNA replication after 72 hrs. The data set is classed as functional, organism-based. Particulars: Hepacivirus hominis; Huh-7. The essentials:
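Transiently transfected Huh-7.5 producer cells carrying full-length HCV RNA genomes were plated and left overnight at 37 °C. They were then treated with increasing compound concentrations at 37 °C for 48 h and washed. Viral RNA replication and cytotoxicity in the producer cells were read at 72 h post compound treatment. Data were normalized to the 1% DMSO control, set as 0% inhibition.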

The test system of data set [7] is Hepatitis C virus. Kind of data set: Antiviral activity against Hepatitis C virus infected in human HuH7.5 cells assessed as reduction of secreted infectious viral particles incubated for 48 hrs followed by compound washout measured after 24 hrs. The data set is classed as functional, organism-based. Particulars: Hepacivirus hominis; Huh-7. The essentials:
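Supernatant-transfer (late-stage) assay. Transfected Huh-7.5 producer cells were treated with serially diluted compound at 37 °C for 48 h, then washed. Supernatant was collected 24 h after the wash, clarified by centrifugation and put onto naïve Huh-7 target cells. HCV RNA replication in the target cells was read at 72 h post inoculation and normalized to the 1% DMSO control (0% inhibition).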

In data set [8] the test system is Hepatitis C virus. The data set is described as follows: Antiviral activity against Hepatitis C virus pseudotyped lentiviral particle expressing E1/E2 glycoproteins assessed as inhibition of viral attachment and internalization in human HuH7 cells at 3.3 uM preincubated for 1 hr followed by viral inoculation measured after 72 hrs GFP reporter gene assay. The data set is classed as functional, organism-based. As to conditions: Hepacivirus hominis, Huh-7. In outline:
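Huh-7 target cells were pretreated with 3.3 µM compound for 1 h. Supernatants were replaced at 12 h. GFP expression was scored by confocal microscopy at 72 h post inoculation and normalized to 1% DMSO. Triplicates with quadruple measurements (n = 12).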
On the technique in general: Reporter assays use an easily measured gene product as a stand-in for the process of interest.

Data set [9] deals with Vesicular stomatitis virus. The data set is described as follows: Antiviral activity against Vesicular stomatitis virus pseudotyped particle expressing glycoproteins assessed as inhibition of viral attachment and internalization in human HuH7 cells at 3.3 uM preincubated for 1 hr followed by viral inoculation measured after 72 hrs GFP reporter gene assay. The format is functional, organism-based. Particulars: Huh-7. The essentials: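 Supernatant replaced at 12 h. At 72 h post inoculation, GFP expression was read by confocal microscopy at 20x. Data normalized to 1% DMSO control (0% inhibition). Triplicates with quadruple measurements (n = 12).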

In the case of `CCc1cn2c3ccccc3n(CCOc3ccc(Cl)cc3)c2n1`, the EC50 in the data set with Hepatitis C virus [1] was 6000 nM. The compound also came in with a CC50 at 72 h in data set [2] of 20000 nM.
Take `Br.Cc1cccc2c1n(C)c(=N)n2CCOc1ccc(Cl)cc1`: the EC50 with Hepatitis C virus [1] was 130 nM. For the same compound, in data set [2], the 50% cytotoxic concentration (CC50) at 72 h is 15000 nM. Also, the half-life at 2 µM in data set [3] was greater than 1 h; in data set [5] it was 0.41 h. In data set [4], the selectivity ratio worked out at 115.
As to `Br.Cn1c(=N)n(CCOc2ccc(Cl)cc2)c2ccc(Cl)cc21`, the concentration for a half-maximal effect (EC50) in the data set on Hepatitis C virus [1] came to 11 nM. This compound also yielded a half-maximal cytotoxic concentration (CC50) at 72 h in [2] of 4100 nM. Also, the half-life at 2 µM in data set [3] and in [5] was greater than 1 h throughout. In addition, the selectivity ratio in data set [4] turned out to be 373.
Take `Br.Cn1c(=N)n(CCOc2ccc(Cl)cc2)c2ccccc21`: the EC50 in the data set on Hepatitis C virus [1] was 16 nM. The compound also showed a CC50 at 72 h in [2] of 7600 nM. For the same compound, the half-life at 2 µM in data set [3] is greater than 1 h; in data set [5], 0.225 h. Besides, the selectivity ratio in data set [4] is 475. Also, the inhibition result in the data set with Hepatitis C virus [6] and in the data set with Hepatitis C virus [8] was “Active” throughout. Moreover, the Activity entry in the data set on Hepatitis C virus [7] was “Dose-dependent effect”. For the same compound, in data set [9], the inhibition entry is “inactive”.
Regarding `CCc1ccc(OCCn2c(=N)n(C)c3ccccc32)cc1`, the concentration for a half-maximal effect (EC50) with Hepatitis C virus [1] is 50 nM. The compound also yielded a CC50 at 72 h in data set [2] of 8900 nM. Moreover, the selectivity ratio in [4] was 178.
Take `Cn1c(=N)n(Cc2ccc(-c3ccccc3)cc2)c2ccccc21`: the EC50 in the data set on Hepatitis C virus [1] is 220 nM. Moreover, it took 2600 nM to reach half-maximal cytotoxicity in data set [2] (CC50 at 72 h). For the same compound, in data set [4], the selectivity ratio was 11.8.
In the same order, the values of `Cn1c(=N)n(Cc2ccc(C(C)(C)C)cc2)c2ccccc21` are 170 nM, 5900 nM and 34.7.
As to `Cn1c(=N)n(CC(=O)c2ccc(C(C)(C)C)cc2)c2ccccc21`, the EC50 in the data set with Hepatitis C virus [1] came to 79 nM. The same compound had a CC50 at 72 h in data set [2] of 8900 nM. The selectivity ratio in data set [4] turned out to be 113.
The like results for `CCc1ccc(C(=O)Cn2c(=N)n(C)c3ccccc32)cc1` were, in that order, 380 nM, 9500 nM and 25.
Turning to `CCC(=O)Cn1c(=N)n(CCOc2ccc(Cl)cc2)c2ccccc21`, the EC50 with Hepatitis C virus [1] was found to be 2300 nM. This compound registered a CC50 at 72 h in [2] of 8500 nM.
In the same order, the values of `Nc1nc2ccccc2n1CCOc1ccc(Cl)cc1` are 4000 nM and 8900 nM.
The like results for `Clc1ccc(OCCN2C3=NCCN3c3ccccc32)cc1` were, in that order, 50 nM and 20000 nM.
With `Cn1c(=NC#N)n(CCOc2ccc(Cl)cc2)c2ccc(Cl)c(Cl)c21`, the EC50 in the data set with Hepatitis C virus [1] was greater than 20000 nM. The compound further showed a CC50 at 72 h in [2] greater than 20000 nM.
Regarding `CCc1ccc(Cn2c(=N)n(C)c3ccccc32)cc1`, the EC50 with Hepatitis C virus [1] came to 460 nM. The CC50 at 72 h in [2] is 5800 nM. Also, the selectivity ratio in data set [4] amounted to 12.6.
The like results for `Cn1c(=N)n(CC(=O)c2ccc3ccccc3c2)c2ccccc21` were, in that order, 340 nM, 4500 nM and 13.
Take `Cn1c(=N)n(CCOc2ccc(C(C)(C)C)cc2)c2ccccc21`: the EC50 in the data set with Hepatitis C virus [1] turned out to be 45 nM. This compound also yielded a cytotoxic concentration (CC50) at 72 h in data set [2] of 2800 nM. Further, in data set [4], the selectivity ratio was 62.
`Br.Cn1c(=N)n(CCOc2ccc(Cl)cc2)c2cc(Cl)ccc21`: the 50% effective concentration (EC50) in the data set with Hepatitis C virus [1] was determined as 40 nM. This compound also yielded a CC50 at 72 h in data set [2] of 9840 nM. The half-life at 2 µM in data set [3] and in [5] was greater than 1 h each time. For the same compound, in [4], the selectivity ratio was 246.
In the case of `Cn1c(=N)n(CC(=O)c2ccc(Cl)cc2)c2ccccc21`, the EC50 in the data set on Hepatitis C virus [1] is 73 nM. The compound further had a CC50 at 72 h in data set [2] of 20000 nM. Besides, the selectivity ratio in data set [4] came to 274.
As for `Br.Cn1c(=N)n(CCOc2ccc(Cl)cc2)c2c(Cl)cccc21`, the EC50 in the data set on Hepatitis C virus [1] was 9.7 nM. This compound also showed a CC50 at 72 h in [2] of 4300 nM. The half-life at 2 µM in [3] is greater than 1 h; in [5], 0.623 h. Further, the selectivity ratio in data set [4] is 443.
`Br.Cc1ccc2c(c1)n(CCOc1ccc(Cl)cc1)c(=N)n2C`: the 50% effective concentration (EC50) in the data set with Hepatitis C virus [1] was determined as 90 nM. The midpoint of cytotoxicity in data set [2], the CC50 at 72 h, lay at 10600 nM. Moreover, the half-life at 2 µM is greater than 1 h in data set [3] and 0.3 h in data set [5]. The selectivity ratio in data set [4] was 118.
The like results for `Br.Cn1c(=N)n(CCOc2ccc(Cl)cc2)c2cccc(Cl)c21` were, in that order, 3.3 nM, 1500 nM, greater than 1 h, greater than 1 h and 455.
As for `Br.Cc1ccc2c(c1)n(C)c(=N)n2CCOc1ccc(Cl)cc1`, the half-maximal effective concentration (EC50) in the data set with Hepatitis C virus [1] worked out at 1 nM. Half-maximal cytotoxicity in data set [2] (CC50 at 72 h) was put at 2900 nM. Also, the values for the half-life at 2 µM in data set [3] and in data set [5] were greater than 1 h and 0.145 h, respectively. Further, the selectivity ratio in [4] turned out to be 2900.
Regarding `Cn1c(=N)n(CCOc2ccc(-c3ccccc3)cc2)c2ccccc21`, the 50% effective concentration (EC50) in the data set on Hepatitis C virus [1] turned out to be 200 nM. This compound registered a cytotoxic concentration (CC50) at 72 h in data set [2] of 3400 nM. Also, in data set [4], the selectivity ratio is 17.

By EC50 is commonly meant the concentration needed to bring the measured effect to its halfway point. The CC50 is the concentration giving 50% cytotoxicity. High values mean lower toxicity to the cells, low ones greater toxicity to the cells. As usually defined, the half-life is the time in which the quantity being followed falls by half.
